According to ChEMBL document CHEMBL1155488, “Carbamate derivatives of betulinic acid and betulin with selective cytotoxic activity” (Bioorg Med Chem Lett, 2010):
Active and inactive are the calls of the source. No cut-off for these calls is given here.

Columns and labels:
A2780 [1] = test: Cytotoxicity against human A2780 cells after 96 hrs by SRB assay; type: functional, cell-based; settings: A2780, 96 h
DLD-1 [2] = test: Cytotoxicity against human DLD1 cells after 96 hrs by SRB assay; type: functional, cell-based; settings: DLD-1, 96 h
HCT-8 [3] = test: Cytotoxicity against human HCT8 cells after 96 hrs by SRB assay; type: functional, cell-based; settings: HCT-8, 96 h
HCT-116 [4] = test: Cytotoxicity against human HCT116 cells after 96 hrs by SRB assay; type: functional, cell-based; settings: HCT-116, 96 h
HT-29 [5] = test: Cytotoxicity against human HT-29 cells after 96 hrs by SRB assay; type: functional, cell-based; settings: HT-29, 96 h
[6] = Cytotoxicity against human Liposarcoma cells after 96 hrs by SRB assay; type: functional, cell-based
MCF7 [7] = test: Cytotoxicity against human MCF7 cells after 96 hrs by SRB assay; type: functional, cell-based; settings: MCF7, 96 h
SW480 [8] = test: Cytotoxicity against human SW480 cells after 96 hrs by SRB assay; type: functional, cell-based; settings: SW480, 96 h
SW-1736 = test: Cytotoxicity against human SW1736 cells after 96 hrs by SRB assay; type: functional, cell-based; settings: SW-1736, 96 h
[9] = Cytotoxicity against human 518A2 cells after 96 hrs by SRB assay; type: functional, cell-based; settings: 518A2, 96 h
FaDu [10] = test: Cytotoxicity against human FADU cells after 96 hrs by SRB assay; type: functional, cell-based
8505C [11] = test: Cytotoxicity against human 8505C cells after 96 hrs by SRB assay; type: functional, cell-based
[12] = Cytotoxicity against human A253 cells after 96 hrs by SRB assay; type: functional, cell-based; settings: A253, 96 h
A-431 [13] = test: Cytotoxicity against human A431 cells after 96 hrs by SRB assay; type: functional, cell-based; settings: A-431, 96 h
A549 [14] = test: Cytotoxicity against human A549 cells after 96 hrs by SRB assay; type: functional, cell-based; settings: A549, 96 h
A549 [15] = test: Induction of apoptosis in human A549 cells assessed as caspase3/7 activation at equitoxic IC90 after 6 hrs; type: functional, cell-based
[16] = Selectivity index, ratio of IC50 for human fibroblast to IC50 for human Liposarcoma cells
Method in brief: (§1)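 The selectivity index was calculated as the IC50 on human fibroblasts divided by the IC50 on the corresponding tumor cell line.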

HT-29 [17] = test: Selectivity index, ratio of IC50 for human fibroblast to IC50 for human HT-29 cells; method in brief: as §1
HCT-116 [18] = test: Selectivity index, ratio of IC50 for human fibroblast to IC50 for human HCT116 cells; method in brief: as §1
HCT-8 [19] = test: Selectivity index, ratio of IC50 for human fibroblast to IC50 for human HCT8 cells; method in brief: as §1
FaDu [20] = test: Selectivity index, ratio of IC50 for human fibroblast to IC50 for human FADU cells; method in brief: as §1
DLD-1 [21] = test: Selectivity index, ratio of IC50 for human fibroblast to IC50 for human DLD1 cells; method in brief: as §1
A2780 [22] = test: Selectivity index, ratio of IC50 for human fibroblast to IC50 for human A2780 cells; method in brief: as §1
A549 [23] = test: Selectivity index, ratio of IC50 for human fibroblast to IC50 for human A549 cells; method in brief: as §1
A-431 [24] = test: Selectivity index, ratio of IC50 for human fibroblast to IC50 for human A431 cells; method in brief: as §1
[25] = Selectivity index, ratio of IC50 for human fibroblast to IC50 for human A253 cells; method in brief: as §1
8505C [26] = test: Selectivity index, ratio of IC50 for human fibroblast to IC50 for human 8505C cells; method in brief: as §1
[27] = Selectivity index, ratio of IC50 for human fibroblast to IC50 for human 518A2 cells; method in brief: as §1
MCF7 [28] = test: Selectivity index, ratio of IC50 for human fibroblast to IC50 for human MCF7 cells; method in brief: as §1
SW480 [29] = test: Selectivity index, ratio of IC50 for human fibroblast to IC50 for human SW480 cells; method in brief: as §1
[30] = Selectivity index, ratio of IC50 for human fibroblast to IC50 for human SW1736 cells; method in brief: as §1
[31] = Cytotoxicity against human fibroblast after 96 hrs by SRB assay; type: cell-based
A549 [32] = test: Induction of apoptosis in human A549 cells assessed as caspase3/7 activation at equitoxic IC90 after 2 hrs; type: functional, cell-based
A549 [33] = test: Induction of apoptosis in human A549 cells assessed as DNA fragmentation at equitoxic IC90 after 24 hrs by agarose gel electrophoresis

Row | SMILES | IC50 (A2780 [1]) | IC50 (DLD-1 [2]) | IC50 (HCT-8 [3]) | IC50 (HCT-116 [4]) | IC50 (HT-29 [5]) | IC50 [6] | IC50 (MCF7 [7]) | IC50 (SW480 [8]) | IC50 (SW-1736) | IC50 [9] | IC50 (FaDu [10]) | IC50 (8505C [11]) | IC50 [12] | IC50 (A-431 [13]) | IC50 (A549 [14]) | Activity (A549 [15]) | also measured
1 | C=C(C)[C@@H]1CC[C@]2(C(=O)OC)CC[C@]3(C)[C@H](CC[C@@H]4[C@@]5(C)CC[C@H](OC(=O)NCC)C(C)(C)[C@@H]5CC[C@]43C)[C@@H]12 | 8.35 µM | 18.9 µM | 15 µM | 13.5 µM | 7.22 µM | 6.85 µM | 7.03 µM | 6.67 µM | 2.35 µM | 16.7 µM | 5.53 µM | 7.22 µM | 16.7 µM | 14.8 µM | 2.32 µM | – | –
2 | C=C(C)[C@@H]1CC[C@]2(C(=O)OC)CC[C@]3(C)[C@H](CC[C@@H]4[C@@]5(C)CC[C@H](OC(=O)Nc6ccccc6)C(C)(C)[C@@H]5CC[C@]43C)[C@@H]12 | 69.5 µM | > 100 µM | > 100 µM | > 100 µM | 69 µM | > 100 µM | > 100 µM | > 100 µM | > 100 µM | > 100 µM | > 100 µM | > 100 µM | > 100 µM | 91.5 µM | > 100 µM | – | –
3 | C=C(C)[C@@H]1CC[C@]2(C(=O)O)CC[C@]3(C)[C@H](CC[C@@H]4[C@@]5(C)CC[C@H](OC(=O)NCC)C(C)(C)[C@@H]5CC[C@]43C)[C@@H]12 | 7.41 µM | 17 µM | 16.7 µM | 15.2 µM | 16.7 µM | 17.9 µM | 17.4 µM | 16.6 µM | 5.24 µM | 17.8 µM | 13.8 µM | 17.6 µM | 17.3 µM | 15.2 µM | 5.55 µM | Active | –
4 | C=C(C)[C@@H]1CC[C@]2(COC(C)=O)CC[C@]3(C)[C@H](CC[C@@H]4[C@@]5(C)CC[C@H](OC(=O)NCC)C(C)(C)[C@@H]5CC[C@]43C)[C@@H]12 | 4.28 µM | 6.93 µM | 3.99 µM | 4.3 µM | 5.07 µM | 5.35 µM | 5.98 µM | 1.77 µM | 3.15 µM | 5.12 µM | 4.62 µM | 5.05 µM | 4.88 µM | 5 µM | 1.69 µM | Active | Ratio IC50 [16]: 4.55; Ratio IC50 (HT-29 [17]): 4.8; Ratio IC50 (HCT-116 [18]): 5.67; Ratio IC50 (HCT-8 [19]): 6.2; Ratio IC50 (FaDu [20]): 5.39; Ratio IC50 (DLD-1 [21]): 3.52; Ratio IC50 (A2780 [22]): 5.69; Ratio IC50 (A549 [23]): 14.41; Ratio IC50 (A-431 [24]): 4.87; Ratio IC50 [25]: 4.99; Ratio IC50 (8505C [26]): 4.82; Ratio IC50 [27]: 4.76; Ratio IC50 (MCF7 [28]): 4.07; Ratio IC50 (SW480 [29]): 13.76; Ratio IC50 [30]: 7.73; IC50 [31]: 24.4 µM; Activity (A549 [32]): Active; Activity (A549 [33]): Active
5 | C=C(C)[C@@H]1CC[C@]2(C(=O)OC)CC[C@]3(C)[C@H](CC[C@@H]4[C@@]5(C)CC[C@H](O)C(C)(C)[C@@H]5CC[C@]43C)[C@@H]12 [METHYL BETULINATE] | 29.3 µM | 45.9 µM | 17.2 µM | 20.5 µM | 30.7 µM | 23.3 µM | 24.4 µM | 17.9 µM | 32.1 µM | 28.8 µM | 20.3 µM | 23.7 µM | 18.5 µM | 27 µM | 20.6 µM | – | –
